S100A4 MyoIIA – inhibitors of human S100A4 binding to myosin IIA peptide; S100A4/TAMRA-MyoIIA peptide fluorescence polarization; inhibition, % at 10.7 µM; 0.14% of 360,000 active;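 active = mean inhibition of at least 70% across replicates, with every replicate also reaching that level; inconclusive = mean inhibition reaches 70% but some replicates fall short; inactive = mean inhibition below 70%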
Target sequence (P26447 whole entry, looked up): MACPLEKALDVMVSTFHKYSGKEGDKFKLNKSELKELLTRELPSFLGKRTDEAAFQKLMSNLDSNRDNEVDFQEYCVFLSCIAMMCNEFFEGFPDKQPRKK
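Material: S100A4 monomer protein / Buffer or medium: 50 mM HEPES pH 7.2, 10 mM CaCl2, 100 mM KCl / Times: 5 min incubation before reading / Benchmarks: neutral control DMSO, positive control TFP / Reagent: labelled myosin peptide probe, 5 nM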
dFosB act-1 – enhances mouse delta FosB homodimer DNA binding; P13346; purified delta FosB, TAMRA-CDK5 oligo fluorescence polarization; percent of positive-control signal above neutral wells; activation, % at 25 µM; 0.99% of 340,000 active;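 active = mean activation above about 17%, with every replicate also reaching it, limit read from the data, passing the limit was not always enough; inconclusive = only one of the two conditions met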
Target sequence (P13346 whole entry, looked up): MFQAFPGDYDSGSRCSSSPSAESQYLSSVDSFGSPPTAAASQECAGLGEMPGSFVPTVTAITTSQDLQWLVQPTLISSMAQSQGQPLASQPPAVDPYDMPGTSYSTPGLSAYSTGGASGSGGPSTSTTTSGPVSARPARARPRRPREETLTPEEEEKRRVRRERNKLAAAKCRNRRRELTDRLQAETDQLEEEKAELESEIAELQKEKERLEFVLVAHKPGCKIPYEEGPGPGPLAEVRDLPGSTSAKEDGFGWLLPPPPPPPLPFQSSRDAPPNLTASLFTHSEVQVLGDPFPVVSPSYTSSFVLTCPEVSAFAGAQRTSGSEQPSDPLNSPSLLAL
CFTR F508del cor – CFTR F508del correction in bronchial cells | CFBE cells, YFP halide quenching; stimulated with forskolin plus potentiator P3; % fluorescence drop versus neutral controls | activity (quench increase), % at 7.58 µM | 0.36% of 350,000 active;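 active = mean added fluorescence quench of at least 8% versus neutral control, with both replicates also reaching 8%; inconclusive = only one of the mean or replicate conditions met; inactive = mean below 8% and not both replicates reaching 8%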;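 also: cells transiently co-express mutant CFTR-F508del with the halide-sensitive YFP; corrector assay measuring rescue of mutant channel to the surface after 24 h compound exposure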
FGF22 binding – FGF22 (human) thermal shift binding; Q9HCT0; recombinant FGF22 thermal shift, SYPRO orange fluorescence; percent of sucrose octasulfate shift, DMSO zero; activity (Tm shift, normalised), % at 9.99 µM; 1.5% of 340,000 active; AID 651658;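 active = mean Tm shift, scaled 0 neutral to 100 positive control, at about 1.3% or above, every replicate too, limit read from the data; inconclusive = no clear call, values can overlap the other calls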
Target sequence (Q9HCT0 whole entry, looked up): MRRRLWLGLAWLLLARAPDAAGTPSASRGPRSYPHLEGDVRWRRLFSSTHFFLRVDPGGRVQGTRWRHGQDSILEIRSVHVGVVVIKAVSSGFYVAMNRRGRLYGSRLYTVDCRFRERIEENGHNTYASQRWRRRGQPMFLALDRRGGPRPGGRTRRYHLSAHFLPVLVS
dFosB act-2 – activators of mouse delta FosB homodimer DNA binding. shares compounds with dFosB act-1. purified delta FosB, TAMRA-CDK5 oligo fluorescence polarization; normalised: neutral wells 0, positive control 100. activation, % at 24.9 µM. 2,400 tested, under 10 active;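 active = highest replicate activation at or above 34% and every replicate reaching that threshold; inconclusive = meets only one of the two criteria; inactive = meets neither criterion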;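 also: higher polarization means more probe DNA bound by delta FosB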
* = called active by the depositor; ? = inconclusive; / = no result given. Most compounds without a hit are left out; they make up all but 2.2% or so of the library.

SMILES	S100A4 MyoIIA	dFosB act-1	CFTR F508del cor	FGF22 binding	dFosB act-2
CS(=O)(=O)N(CC(=O)NN=C1CCCCCC1)c1ccc(Oc2ccccc2)cc1	3.6	-6.7	5.3	0.5	/
O=C(Nc1ccccc1F)N1C[C@@H]2[C@H](c3ccccc31)[C@@H](CO)N2C(=O)C1CC1	12.0	/	-4.4	-0.2	/
Cc1[nH]nc2nc(SCC(=O)NC3CCCCC3)n(-c3ccc(Br)cc3)c(=N)c12	-1.8	51.8*	-0.5	0.2	1.0
C[C@@H]1CCCCO[C@@H](CN(C)C(=O)Nc2cccc3ccccc23)[C@H](C)CN([C@H](C)CO)C(=O)c2cc(N(C)C)ccc2O1	-3.4	/	3.0	-1.3	/
CO[C@H]1CN(C)C(=O)c2cc(NC(=O)Nc3ccc(C(F)(F)F)cc3)ccc2OC[C@@H](C)NC[C@H]1C	-12.0	/	-1.2	-0.6	/
C/C(=N\NC(N)=S)c1ccc2c(c1)OCCO2	-1.5	-4.0	2.0	-0.2	/
CCOc1ccc(-n2cc(C(=O)Nc3cccc(OC)c3)c3cc(OC)c(OC)cc3c2=O)cc1	/	40.0*	/	/	3.7
Cc1ccc(/C=N\NC(=O)c2ccc(Cn3cc(Br)c([N+](=O)[O-])n3)o2)o1	-3.9	26.6*	0.6	0.2	-8.0
CCc1ccccc1NC(=O)c1cc(S(=O)(=O)N2CCc3ccccc32)cn1C	-1.9	25.8*	-1.9	-0.5	-8.3
COc1ccc(/C=C/C(=O)OCC(=O)Nc2cc(C(F)(F)F)ccc2Cl)cc1	0.3	30.8*	-0.8	0.2	0.9
COc1cc(/C=N/NC(=O)c2cccc([N+](=O)[O-])c2)ccc1OCc1ccc(C)cc1	/	49.6*	/	/	4.5
Cc1ccc(C(C)C)c(OCC(=O)NN2C(=O)c3ccccc3C2=O)c1	-0.2	2.2	-0.7	0.0	/
COc1ccc([N+](=O)[O-])cc1NC(=O)CCNC(=O)Cn1ccc2ccccc2c1=O	-0.1	19.2*	-1.7	0.0	-4.6
CC(C)(C)Cc1c(-c2ccc(Cl)cc2)nc2ccc(Cl)cn12	6.0	/	-0.1	0.6	/
COc1cc(/C=N\NC(=O)c2ccc(-c3ccccc3)cc2)cc(OC)c1O	5.2	5.7	-4.5	0.0	/
CO[C@@H]1CN(C)C(=O)c2cc(NC(=O)c3cccc(F)c3)ccc2OC[C@H](C)N(CC2CC2)C[C@H]1C	1.5	/	0.0	0.0	/
Cc1ccc(-c2cc(C(=O)N/N=C/c3ccccc3)n[nH]2)o1	7.8	9.8	-1.4	1.2	/
Nc1nonc1-n1nnc(C(=O)N/N=C/c2ccc(OCc3ccccc3)cc2)c1COc1ccc(F)cc1	1.1	-0.2	1.7	-0.6	/
CNC[C@H]1Oc2ccc(NC(=O)Cn3cnnn3)cc2C(=O)N([C@@H](C)CO)C[C@@H]1C	-50.7	/	-1.8	-0.4	/
CC(C)CC#Cc1cnc2c(c1)C(=O)N([C@@H](C)CO)C[C@H](C)[C@H](CN(C)C(=O)c1cccnc1)O2	-2.3	/	1.8	-0.1	/
Cc1cc(C)n(CC(=O)NNC(=O)CCCOc2ccc(Cl)c(C)c2)n1	-2.1	20.8*	-2.9	0.0	-1.6
O=C(CSc1nccn(-c2cccc(F)c2)c1=O)Nc1ccc(Cl)cc1F	-10.1	21.4*	2.7	-0.1	0.4
COC(=O)c1sc2ncccc2c1OCc1c(Cl)cccc1Cl	/	35.2*	/	/	5.4
C[C@H]1CN([C@@H](C)CO)C(=O)c2cccc(NS(=O)(=O)c3ccc(Cl)cc3)c2O[C@H]1CN(C)CC1CC1	4.0	/	2.0	0.1	/
O=S(=O)(N[C@H]1CC[C@@H](CCn2cc(-c3ccccc3F)nn2)O[C@H]1CO)c1ccc(F)cc1	-42.0	/	1.2	0.3	/
SMILES	S100A4 MyoIIA	dFosB act-1	CFTR F508del cor	FGF22 binding	dFosB act-2
COCC(=O)N1CC2(C1)CN(C(=O)Cc1ccccc1)[C@H](CO)c1c2c2ccc(OC)cc2n1C	/	/	0.0	0.1	/
COc1ccc(N(C(=O)c2snc(C(N)=O)c2N)C(C(=O)NC2CCCC2)c2cccs2)cc1OC (configuration not stated)	3.0	36.7*	-2.6	0.2	1.5
O=C(CNC(=O)c1cccc(N2C(=O)c3ccccc3C2=O)c1)Nc1ccc(F)c(F)c1	1.3	33.1*	0.8	0.1	1.2
C[C@H](CO)N1C[C@H](C)[C@H](CN(C)C(=O)Nc2cccc3ccccc23)Oc2ccc(NC(=O)Nc3ccc4c(c3)OCO4)cc2CC1=O	-63.1	/	-3.2	-0.5	/
O=C([C@@H]1[C@@H](CO)[C@@H]2Cn3c(cccc3=O)[C@H]1N2C(=O)CC1CC1)N1CCCCC1	3.1	/	/	0.1	/
CCOC(=O)c1cnc2c(cnn2C)c1NCc1ccc(OC)cc1	-3.2	29.4*	-1.8	0.2	4.3
C[C@@H]1CN([C@@H](C)CO)C(=O)c2c(c3ccccc3n2C)-c2ccccc2CO[C@H]1CN(C)Cc1ccc(C(=O)O)cc1	/	/	-3.8	/	/
CCN(CC)CCN(C(=O)c1ccc2c(c1)CCCC2)c1nc2ccc(OC)cc2s1	-6.0	22.9*	-5.9	-0.3	0.5
COc1ccccc1S(=O)(=O)N[C@@H]1CC[C@@H](CC(=O)N2CCN(C)CC2)O[C@@H]1CO	-51.1	/	-2.9	0.1	/
O=C(CCNC(=O)Cn1ccc2ccccc2c1=O)NCCc1ccc(Cl)cc1	-9.7	33.2*	-0.3	-0.4	-6.6
COc1ccc(C(=O)Nc2cccc(-c3cc4ccccc4oc3=O)c2)cc1[N+](=O)[O-]	/	52.1*	/	/	5.5
CCOC(=O)c1c(C)[nH]c(C(=O)OCC(=O)Nc2ccccc2)c1C	1.5	27.0*	-2.7	0.1	-0.9
COc1ccccc1CNC(=O)C[C@@H]1C=C[C@H](NC(C)=O)[C@@H](CO)O1	-2.0	/	2.4	-0.1	/
O=C(NCC(c1ccco1)N1CCCC1)c1ccc(Cl)c(S(=O)(=O)N2CCc3ccccc32)c1 (configuration not stated)	-12.2	22.5*	-1.8	-0.2	4.9
O=C(Cc1sc(-c2ccccc2Cl)nc1-c1ccccc1)Nc1ccc(F)cc1	/	25.5*	/	/	-1.0
Clc1ccc(-c2nnc(NCc3ccccc3)c3ccccc23)cc1	/	18.0*	/	/	5.6
C[C@@H]1CN([C@H](C)CO)C(=O)c2cccc(NC(=O)C3CCOCC3)c2O[C@@H]1CN(C)S(=O)(=O)c1ccccc1	-5.7	/	-1.1	-0.2	/
Cc1cccc(-n2c(Cc3cc(=O)[nH]c(=O)[nH]3)nnc2SCC(=O)N2CCc3ccccc32)c1	-0.3	38.2*	4.2	-0.1	-1.8
CCOc1ccc(-n2c([S-])c(C(=O)Nc3ccc(S(=O)(=O)N4CCOCC4)cc3)[n+]3cc(C(N)=O)ccc23)cc1	-0.4	20.0*	-3.0	-0.5	1.6
COc1ccc(C#Cc2ccc3c(c2)[C@H]2[C@H](CCN2C(=O)NC(C)C)[C@H](CO)N3C)cc1	6.2	/	-1.8	0.3	/
O=C(/C=C/c1ccc(OCCCF)cc1)Nc1ccnc(-c2ccncc2)n1	-2.1	-10.7	-4.9	0.1	/
COc1ccc(OCC(=O)Nc2ccc3nc(C)sc3c2)cc1	40.0	-5.0	-1.0	42.1	/
O=C(CN1CCN(S(=O)(=O)c2ccc(F)c(Cl)c2)CC1)N1CCc2ccccc21	-18.2	-9.4	-3.3	0.2	/
COCCN(C(=S)Nc1cccc(C)c1C)C(C)c1ccco1 (configuration not stated)	0.2	-9.7	-0.5	0.3	/
Cc1ccccc1-n1nnnc1SCC(=O)c1c(N)n(C)c(=O)n(C)c1=O	-1.5	23.1*	-1.0	0.3	-0.6
O=C(Nc1ccc(F)cc1)c1cccc(N2C(=O)c3ccccc3C2=O)c1	-14.9	34.9*	2.1	0.4	5.3
C[C@H]1CN([C@@H](C)CO)C(=O)c2cc(-c3cccc(C#N)c3)cnc2O[C@@H]1CN(C)C(=O)C1CC1	10.5	/	-2.1	0.0	/
